SKKanGAS inh: S. pyogenes SKKanGAS growth inhibitors in kanamycin, primary screen, streptokinase expression inhibitor project, SKKanGAS strain, BacTiter-Glo luminescence | 6 h | inhibition, % at 7.5 µM | 300,000 compounds, 1.3% hits | AID 1662, 2009;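 active = mean replicate score, as percent of positive control median, at least 50; inconclusive = mean below 50 but one replicate at or above 50; inactive = mean and every replicate below 50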;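 note: strain carries kanamycin resistance gene driven by streptokinase promoter and grows in 40 µg/ml kanamycin; loss of luminescence reflects streptokinase promoter inhibition or plain growth inhibition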
CSC inhib: cancer stem cell viability inhibitors, primary screen, luminescence; cancer stem cell-like cells viability; AID 2717, 2010; inhibition, % at 7.5 µM; 300,000 compounds, 1.1% hits; in the data active = inhibition above about 75%; inconclusive = no clear call, values can overlap the other calls; tested in HMLE shEcad cells
PfHsp90 yeast 2: growth inhibition of PfHsp90-expressing yeast, primary screen, antimalarial PfHsp90 inhibitor project, S. cerevisiae, BacTiter-Glo luminescence, single point, set 2 | BacTiter-Glo ATP, 48 h; yeast lacking PDR1 and PDR3 efflux regulators | inhibition, % at 9.4 µM | 310,000 compounds, 0.32% hits;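 active = every replicate shows inhibition above about 80%, whatever the replicate mean, limit read from the data; inconclusive = mean inhibition reaches the set limit but some replicate falls short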
T cruzi inh: inhibitors of intracellular T. cruzi growth, primary screen, luminescence, NIH3T3 host cells; T. cruzi beta-gal in NIH3T3, 90 h; inhibition, % (concentration not given with the values); 300,000 compounds, 1.4% hits;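 active = mean inhibition across valid replicates above about 55%, limit read from the data; inconclusive = mean below that limit but half or more replicates reach it; inactive = mean below it, under half of replicates reach it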;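 note: signal also drops with host cell toxicity which is not excluded here; higher percent means less beta-gal luminescence so fewer parasites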
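Test system: β-gal T. cruzi (Tulahuen C4) inside NIH/3T3 cells / Quantity: 5,000 cells/well / Measured by: luminescence from GalScreen with 0.05% NP40, read after 60 min / Medium: DMEM plus 2% FBS / Measure: parasite load inhibition, % / Reagent: Tulahuen C4 trypomastigotes, 5000/well / Schedule: co-culture of at least 90 h after 3 h attachment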
Beta cell apopt: inhibitors of cytokine-induced beta cell apoptosis, primary screen, luminescence. INS-1E cytokine-induced death, ATP luminescence, 48 h; percent of positive-control rescue, neutral wells zero. protection from apoptosis, % (no concentration beside the values). 300,000 compounds, 0.8% hits;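 active = Every replicate reaches about 75%, or at least half do and their mean reaches it too, limit read from the data; inconclusive = At least half of replicates reach the limit but their mean does not; inactive = Under half of replicates reach the limit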;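 note: higher means more ATP so stronger rescue from cytokine killing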
HIF activator: HIF pathway transcriptional activators, primary screen, cell-based, U2OS HRE-luciferase, luminescence. U2OS HRE-luciferase reporter; normalized: DMSO 0%, desferrioxamine 100%. activation, % at 7.5 µM (by protocol). 300,000 compounds, 0.32% hits. AID 1910, 2009;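 active = mean activation of at least 10% of the iron chelator positive control signal, with at least half of replicates also reaching 10%; inconclusive = mean and replicate majority disagree about reaching 10%; inactive = mean and most replicates under 10%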
Large screens that a line does not name were inactive. Hits are enriched below; roughly 3.6% of the tested compounds scored in any of these assays.

COc1ccc(-n2nc(C(=O)NCC(=O)Nc3cccc(Cl)c3)c3ccccc3c2=O)cc1OC	none (no result: CSC inhib)
CCOC(=O)c1c(C)[nH]c(C(=O)OCC(=O)Nc2sc(C(=O)N(C)C)c(C)c2C(=O)OCC)c1C	T cruzi inh 69 (no result: PfHsp90 yeast 2)
Cc1cc(C)cc(Nc2ccc([N+](=O)[O-])nc2[N+](=O)[O-])c1	T cruzi inh 67
C/C(=N\N1C(=O)c2ccccc2NC1c1ccco1)c1ccccc1O (stereo not drawn)	T cruzi inh 61.1, Beta cell apopt 99.1
CCCCc1cc(=O)oc2cc(OCC(=O)NC3CCN(Cc4ccccc4)CC3)ccc12	none
CC(=O)CSc1ncnc2sc3c(c12)CCC3	none
CCOC(=O)c1sc(N2C(=O)C(O)=C(C(=O)c3ccco3)C2c2cccc(Cl)c2)nc1C (stereo not drawn)	SKKanGAS inh 63.4
CC(=O)Nc1cccc(NC(=O)C2CC(=O)N(CCc3ccc(F)cc3)C2)c1 (stereo not drawn)	none
Oc1ccccc1Nc1nc(NCc2ccccc2)c2ccccc2n1	CSC inhib 102.7
CCn1c(Cl)c(C=O)s/c1=N\S(=O)(=O)c1ccccc1	CSC inhib inconclusive, T cruzi inh 55, Beta cell apopt 117
COc1ccc(-c2cc(C3CCN(CC(O)C(F)(F)F)CC3)[nH]n2)cc1 (stereo not drawn)	none (no result: CSC inhib, Beta cell apopt)
COC(=O)c1cncn1Cc1ccccc1	none (no result: SKKanGAS inh, CSC inhib, T cruzi inh, Beta cell apopt, HIF activator)
COc1cccc(-c2nn(-c3ccccc3)cc2CN(C)C(C)c2ccncn2)c1 (stereo not drawn)	none
COc1ccc(-n2cc(-c3ccccc3)[n+]3c2CCCCC3)cc1	T cruzi inh 81, Beta cell apopt 99
CCCCn1c(N)c(N(CC(C)C)C(=O)c2cccc(OCc3ccccc3)c2)c(=O)[nH]c1=O	none
Cc1nn(C(C)C(=O)NCCN2CCCCCC2)c(=O)c2nn(-c3ccccc3)c(C)c12 (stereo not drawn)	none
O=C(CN1CCN(C(c2ccccc2)c2ccccc2)CC1)N1CCOCC1	none
Cc1c(C(=O)O)sc2ncn(C)c(=O)c12	none
CCCC(=O)NC(c1ccccc1Cl)c1ccc2cccnc2c1O (stereo not drawn)	CSC inhib 109.4, PfHsp90 yeast 2 113.3, Beta cell apopt 98.8, HIF activator 71.3
O=C(c1cccs1)N1N=C(c2ccccc2)CC1c1ccccc1O (stereo not drawn)	T cruzi inh 57
NC(=O)N/N=C(/CCCCCC/C(=N\NC(N)=O)c1ccccc1)c1ccccc1	SKKanGAS inh 52.9 (no result: PfHsp90 yeast 2)
COc1ccc(C(=O)NCCc2nc3cc([N+](=O)[O-])ccc3n2C)cc1	HIF activator 25.9
COc1ccc(NS(=O)(=O)c2ccc(N3CCCCC3)c(N)c2)cc1	Beta cell apopt 102.4 (no result: SKKanGAS inh, T cruzi inh, HIF activator)
CCN(c1ccccc1)S(=O)(=O)c1ccc(C(=O)N(CCCN(C)C)c2nc3cc4c(cc3s2)OCO4)cc1	none
CN(c1ccccc1)S(=O)(=O)c1ccc(NC(=O)c2nc(S(C)(=O)=O)ncc2Cl)cc1	Beta cell apopt 99
Cc1ccc(S(=O)(=O)CC(=O)N(CCCN(C)C)c2nc3ccc(C)cc3s2)cc1	T cruzi inh 65.1 (no result: PfHsp90 yeast 2)
COc1cc(/C=C2\SC(=S)N(NC(=O)c3ccccc3O)C2=O)ccc1O	none
O=[N+]([O-])c1cc(Cl)ccc1Sc1cccc2cccnc12	none
COC(=O)c1ccc(C)c(NC(=O)CCn2[nH]c(=O)ccc2=O)c1	none (no result: SKKanGAS inh, CSC inhib, T cruzi inh, Beta cell apopt, HIF activator)
CC1CCc2nc(NC(=O)c3ccc(S(=O)(=O)N4CCCc5ccccc54)cc3)sc2C1 (stereo not drawn)	T cruzi inh 61
Cc1ccccc1NC(=S)N=Nc1c(O)n(C)c2ccc(S(=O)(=O)N3CCOCC3)cc12	none
O=C(CCC(=O)Nc1cccc(Cl)c1)N/N=C/c1cc([N+](=O)[O-])ccc1O	SKKanGAS inh 100
CC(/C=C1\SC(=S)N(CC(=O)O)C1=O)=C\c1ccccc1	none
CCCc1ccc(C(=O)NNc2cccc(C)c2)cc1	CSC inhib 77.1 (no result: T cruzi inh, HIF activator)
COc1cc(NC(=O)[C@H]2CCCN2S(=O)(=O)c2cccc3cccnc23)cc(OC)c1OC	none (no result: SKKanGAS inh, T cruzi inh, HIF activator)
C/C(=N\NC(=O)c1nnn(-c2nonc2N)c1CN(C)c1ccccc1)c1ccccn1	CSC inhib 105.0, Beta cell apopt 86.0
COc1ccc(-c2cc(C(=O)N(C)Cc3nc4ccccc4c(=O)[nH]3)c3ccccc3n2)cc1OC	none (no result: SKKanGAS inh, PfHsp90 yeast 2, T cruzi inh, HIF activator)
N#Cc1c(-c2ccccc2)cc(-c2ccccc2)nc1SCCC(=O)O	CSC inhib 75.2
CC(C)C[C@@H](CN)NC(=O)c1nc[nH]c1C(=O)N[C@@H](CC(C)C)C(=O)CNC[C@H](C)NC(=O)c1nc[nH]c1C(=O)N[C@@H](CC(C)C)C(=O)O	none (no result: SKKanGAS inh, CSC inhib, T cruzi inh, Beta cell apopt, HIF activator)
CN1c2ccccc2N(C)C1(C)c1ccccc1	T cruzi inh 61.6, Beta cell apopt 130.6
CCN(CC)c1ccc(C(=O)NNC(=O)CCl)cc1	none (no result: PfHsp90 yeast 2)
O=C(Nc1nc2c(s1)CN(Cc1ccccc1)CC2)c1cccc(S(=O)(=O)N2CCc3ccccc32)c1	none
OCCNc1nc(Nc2ccccc2)nc2ccccc12	none
COc1ccc(CCN(C(=S)Nc2ccccc2)C2CC(=O)N(c3ccccc3)C2=O)cc1 (stereo not drawn)	none
Cn1c(C(=O)OC(C(=O)NC2CCCC2)c2cccnc2)cc2sccc21 (stereo not drawn)	T cruzi inh 65.0 (no result: CSC inhib, Beta cell apopt)
CCC/C(=C1/c2ccccc2C(=O)N1c1ccccc1)c1ccc2c(c1)OCCO2	CSC inhib 89 (no result: SKKanGAS inh, T cruzi inh, HIF activator)
CSCc1nnc(NC(=O)c2ccc(S(=O)(=O)N(CC(C)C)CC(C)C)cc2)o1	SKKanGAS inh 80 (no result: CSC inhib, PfHsp90 yeast 2, Beta cell apopt)
O=C(c1ccncc1)N1CCN(S(=O)(=O)c2cccc(Cl)c2)CC1	none (no result: Beta cell apopt)
COc1ccc2sc(N(CCCN(C)C)C(=O)c3ccc(S(=O)(=O)N(C)Cc4ccccc4)cc3)nc2c1	T cruzi inh 55 (no result: PfHsp90 yeast 2, Beta cell apopt)
COc1cccc(NC(=O)C(OC(=O)c2cnc(C)cn2)c2ccccc2)c1 (stereo not drawn)	none (no result: Beta cell apopt)
CCOc1ccc(S(=O)(=O)N2CCN(C(=O)c3cc4ccccc4o3)CC2)cc1	none (no result: SKKanGAS inh, PfHsp90 yeast 2, T cruzi inh, HIF activator)
O=C(NC(Nc1ncc(S(=O)(=O)c2ccc([N+](=O)[O-])cc2)s1)(C(F)(F)F)C(F)(F)F)c1ccc(Cl)cc1	CSC inhib 89.4, Beta cell apopt 112.6
CCN(c1ccccc1)S(=O)(=O)c1ccc(Cl)c(NC(=O)COC(=O)c2cc(O)c3ccccc3c2O)c1	CSC inhib 103, Beta cell apopt 79 (no result: PfHsp90 yeast 2)
O=C(NNC(=S)NC(=O)c1cccc([N+](=O)[O-])c1)c1ccc(O)cc1	none (no result: Beta cell apopt)
OCCNc1ncnc2c1c(-c1ccccc1)c(-c1ccccc1)n2Cc1ccco1	none
Cc1[nH]c2ccc(C(=O)NCc3ccccn3)cc2c1C	none
COCCOc1ccc(C(F)(F)F)cc1NC(=O)c1ccccc1	none (no result: CSC inhib)
